Calls of active or inactive are those of the source. The rule behind the calls is not given here.

Assay [1] has as its target Signal transducer and activator of transcription 3 (Homo sapiens) (UniProt P40763). The assay can be described thus: Inhibition of STAT3 phosphorylation in human U937 cells at 100 uM after 24 hrs by Western blotting. Format: cell-based. The settings on record: U-937. Put shortly: (§1)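 U937 cells at 5.0 × 10⁴ cells/mL treated 24 h and lysed with phosphatase and protease inhibitors. 60 µg protein per lane run on 10% SDS–PAGE. Western blots probed with rabbit anti-phospho-STAT3 and anti-STAT3 (1:1000), then HRP anti-rabbit (1:5000), with ECL detection.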
Background: In western blotting, separated proteins are transferred to a membrane and probed.

Assay [2] shares this target. In words: Inhibition of STAT3 phosphorylation in human U937 cells at 10 uM after 24 hrs by Western blotting. Format: cell-based. The settings on record: U-937. A digest of the protocol: as §1
Assay [3] relates to HT-1080. The assay can be described thus: Decrease of F to G actin ratio in human HT1080 cells at 1000 nM after 24 hrs. Format: functional, cell-based. Put shortly: (§2)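 HT1080 cells seeded at 1.0 × 10⁴ cells/100 µL/well and treated 24 h at 37 °C. Cells fixed in 4% formaldehyde, permeabilized with cold methanol and blocked. F-actin stained with Alexa 350 phalloidin and G-actin with Alexa 488 DNase I, each 15 min at rt in the dark. Fluorescence read at ex 355/em 405 and ex 480/em 520 nm. Results are mean of n = 4; Dunnett's test against control.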

The target of assay [4] is Cofilin-1 (Homo sapiens) (UniProt P23528). In words: Inhibition of cofilin phosphorylation in human U937 cells after 24 hrs by Western blotting. Format: cell-based. To be noted: U-937. A digest of the protocol:
(§3)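 U937 cells at 5.0 × 10⁴ cells/mL treated 24 h, then lysed with phosphatase and protease inhibitors. Equal protein loaded on SDS–PAGE. Blots probed 1 h with rabbit antibodies (1:1000) to phospho-cofilin, phospho-LIMK1/2, cofilin and β-actin in T-TBS. Detection with HRP anti-rabbit (1:5000) and ECL.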

In assay [5] the target is T1, LIM domain kinase 1/2 (Homo sapiens) (UniProt P53671+P53667). In words: Inhibition of LIMK1/2 phosphorylation in human U937 cells at 0.1 to 1000 nM after 24 hrs by Western blotting. The format is cell-based. To be noted: U-937. A digest of the protocol: as §3
T1 sequence (P53667 whole entry, looked up, the tested form may be a part): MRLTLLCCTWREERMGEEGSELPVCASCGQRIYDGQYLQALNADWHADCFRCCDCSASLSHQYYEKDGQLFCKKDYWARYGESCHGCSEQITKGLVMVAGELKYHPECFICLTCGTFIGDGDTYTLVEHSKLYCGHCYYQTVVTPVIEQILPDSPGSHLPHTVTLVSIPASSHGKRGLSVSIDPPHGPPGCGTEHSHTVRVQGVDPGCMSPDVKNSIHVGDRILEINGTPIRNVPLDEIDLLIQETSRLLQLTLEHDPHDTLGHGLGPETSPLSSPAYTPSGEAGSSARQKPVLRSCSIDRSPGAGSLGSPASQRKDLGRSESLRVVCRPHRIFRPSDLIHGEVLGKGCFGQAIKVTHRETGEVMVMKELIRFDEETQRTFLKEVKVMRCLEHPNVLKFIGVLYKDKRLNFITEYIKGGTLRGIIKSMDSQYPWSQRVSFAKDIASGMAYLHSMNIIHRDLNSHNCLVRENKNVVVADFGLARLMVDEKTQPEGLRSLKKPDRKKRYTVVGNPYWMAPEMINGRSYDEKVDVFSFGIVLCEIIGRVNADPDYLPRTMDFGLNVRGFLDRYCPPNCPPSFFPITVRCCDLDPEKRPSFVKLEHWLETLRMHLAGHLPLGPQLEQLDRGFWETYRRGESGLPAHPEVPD
T1 sequence (P53671 whole entry, looked up, the tested form may be a part): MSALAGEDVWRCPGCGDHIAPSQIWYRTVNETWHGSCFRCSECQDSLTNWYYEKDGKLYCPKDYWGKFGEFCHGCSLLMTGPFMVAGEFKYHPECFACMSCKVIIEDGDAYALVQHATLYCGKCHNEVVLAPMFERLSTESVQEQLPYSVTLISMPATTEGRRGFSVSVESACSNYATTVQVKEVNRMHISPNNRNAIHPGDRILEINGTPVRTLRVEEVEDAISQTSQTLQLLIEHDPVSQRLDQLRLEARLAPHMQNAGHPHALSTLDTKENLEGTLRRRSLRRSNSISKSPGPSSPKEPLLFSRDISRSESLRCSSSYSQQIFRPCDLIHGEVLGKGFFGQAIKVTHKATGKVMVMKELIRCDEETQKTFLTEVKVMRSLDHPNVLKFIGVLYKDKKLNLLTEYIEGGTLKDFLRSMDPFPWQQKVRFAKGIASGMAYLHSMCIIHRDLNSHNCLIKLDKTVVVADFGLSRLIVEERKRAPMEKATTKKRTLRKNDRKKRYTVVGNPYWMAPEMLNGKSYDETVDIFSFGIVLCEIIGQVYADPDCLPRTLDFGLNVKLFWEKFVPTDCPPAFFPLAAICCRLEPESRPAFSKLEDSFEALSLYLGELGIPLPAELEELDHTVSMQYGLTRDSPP
The target in assay [6] is T1, LIM domain kinase 1/2 (Homo sapiens). In words: Inhibition of LIMK1/2 phosphorylation in human U937 cells at 0.1 to 100 nM after 24 hrs by Western blotting. The settings on record: U-937. Format: cell-based. Put shortly: as §3
The test system of assay [7] is HT-1080. The assay can be described thus: Cytotoxicity against human HT1080 cells after 72 hrs by WST-8 assay. To be noted: HT-1080, 72 h. The format is functional, cell-based. A digest of the protocol:
(§4)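 Cells seeded at 5.0 × 10³ cells/100 µL/well in RPMI-1640 and exposed to compounds for 68 h. WST-8 was then added for a further 4 h. Formazan absorbance read at 450 nm (reference 655 nm). Percent inhibition calculated and IC50 read graphically from the curve.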

The test system of assay [8] is U-937. The assay can be described thus: Cell cycle arrest in human U937 cells assessed as increase of cell population at G2/M phase at 100 nM after 24 hrs using propidium iodide staining by flow cytometry relative to control. The format is functional. Put shortly: (§5)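 U937 cells at 5.0 × 10⁴ cells/mL treated 24 h, pelleted, fixed in ice-cold ethanol overnight at −20 °C, treated with DNase-free RNase (0.25 mg/mL) at 37 °C for 30 min, then stained with propidium iodide. DNA content read by flow cytometry, 20,000 cells per sample. G0/G1, S and G2/M fractions compared with untreated control.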

For assay [9], the system named is U-937. In words: Cell cycle arrest in human U937 cells assessed as reduction of cell population at S phase at 100 nM after 24 hrs using propidium iodide staining by flow cytometry relative to control. Format: functional. Details: scale not given: the % may be the effect or the level left. A digest of the protocol: as §5
A general note: A flow cytometer gives signals particle by particle.

Assay [10] has as its system HL-60. In words: Cytotoxicity against human HL60 cells after 72 hrs by WST-8 assay. Format: functional, cell-based. The settings on record: HL-60, 72 h. A digest of the protocol:
as §4
For orientation: Tetrazolium dyes change colour on reduction, which living cells bring about.

Assay [11] relates to HT-1080. In words: Decrease of F to G actin ratio in human HT1080 cells at 100 nM after 24 hrs. Format: functional, cell-based. Put shortly: as §2
For assay [12], the system named is U-937. The assay can be described thus: Cytotoxicity against human U937 cells after 72 hrs by WST-8 assay. Format: functional, cell-based. The settings on record: U-937, 72 h. A digest of the protocol:
as §4

Assay [13] has as its system U-937. The assay can be described thus: Cell cycle arrest in human U937 cells assessed as reduction of cell population at G0/G1 phase at 100 nM after 24 hrs using propidium iodide staining by flow cytometry relative to control. The format is functional. More on the design: scale not given: the % may be the effect or the level left. Put shortly:
as §5

Chain of Signal transducer and activator of transcription 3 (Homo sapiens) (P40763 whole entry): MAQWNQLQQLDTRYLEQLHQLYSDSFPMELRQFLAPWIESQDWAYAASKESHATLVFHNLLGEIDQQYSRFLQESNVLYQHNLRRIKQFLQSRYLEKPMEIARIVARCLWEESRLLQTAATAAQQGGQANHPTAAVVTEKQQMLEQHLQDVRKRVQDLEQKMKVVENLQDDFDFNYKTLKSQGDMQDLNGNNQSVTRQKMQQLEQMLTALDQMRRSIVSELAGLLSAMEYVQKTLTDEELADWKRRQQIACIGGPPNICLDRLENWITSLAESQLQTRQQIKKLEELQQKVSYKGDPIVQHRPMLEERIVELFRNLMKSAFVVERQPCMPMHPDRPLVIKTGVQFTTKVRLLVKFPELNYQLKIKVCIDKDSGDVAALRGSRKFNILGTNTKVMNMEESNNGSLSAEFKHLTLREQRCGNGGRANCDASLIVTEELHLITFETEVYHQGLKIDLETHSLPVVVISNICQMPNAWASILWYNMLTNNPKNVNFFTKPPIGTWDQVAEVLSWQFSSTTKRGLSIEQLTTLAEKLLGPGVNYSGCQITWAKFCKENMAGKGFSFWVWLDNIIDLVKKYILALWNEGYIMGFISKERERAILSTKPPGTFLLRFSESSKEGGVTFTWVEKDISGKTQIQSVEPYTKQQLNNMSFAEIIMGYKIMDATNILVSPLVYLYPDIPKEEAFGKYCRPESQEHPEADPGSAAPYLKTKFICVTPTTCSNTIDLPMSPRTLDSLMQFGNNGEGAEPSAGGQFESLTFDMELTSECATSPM
Chain of Cofilin-1 (Homo sapiens) (P23528 whole entry): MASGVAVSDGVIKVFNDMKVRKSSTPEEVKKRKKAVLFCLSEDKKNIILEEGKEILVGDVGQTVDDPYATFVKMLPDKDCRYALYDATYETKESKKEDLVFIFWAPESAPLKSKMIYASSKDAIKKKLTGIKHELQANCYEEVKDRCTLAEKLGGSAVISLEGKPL

With `CC(=O)OC(C)(C)/C=C/C(=O)[C@](C)(O)[C@H]1[C@H](O)C[C@@]2(C)[C@@H]3CC=C4[C@H](C[C@H](O)C(=O)C4(C)C)[C@]3(C)C(=O)C[C@]12C`, the outcome in assay [1] was Active. Also, in assay [2], the result was inactive.

`CC(C)(O)/C=C/C(=O)[C@](C)(O)[C@H]1[C@H](O)C[C@@]2(C)[C@@H]3CC=C4[C@@H](C=C(O)C(=O)C4(C)C)[C@]3(C)C(=O)C[C@]12C` [CUCURBITACIN I]: the result in assay [3] was Active. In [4], the Activity entry was “Dose-dependent effect”. Also, the result in [5] and in assay [6] was inactive.

One may read the IC50 as the midpoint of a concentration-inhibition curve. For `CC(=O)OC(C)(C)/C=C/C(=O)[C@](C)(O)[C@H]1[C@H](O)C[C@@]2(C)[C@@H]3CC=C4[C@@H](C=C(O)C(=O)C4(C)C)[C@]3(C)C(=O)C[C@]12C` [CUCURBITACIN E], the figures for the IC50 in assay [7], in [10] and in assay [12] were 40 nM, 18 nM and 16 nM, respectively. Further, the Activity was 34.2% in assay [8], 28.1% in [9], “Dose-dependent effect” in [4] and 37.7% in assay [13]. Moreover, the outcome in assay [2] and in assay [6] was inactive. Moreover, the result in assay [11] was Active.

Source of the values: ChEMBL document CHEMBL1157892, “Cucurbitacin E as a new inhibitor of cofilin phosphorylation in human leukemia U937 cells” (Bioorg Med Chem Lett, 2010).
